Our source for the Ratio Ki and Ki values is ChEMBL document CHEMBL2413075, “Structure activity relationship study of benzo[d]thiazol-2(3H)one based σ receptor ligands” (Bioorg Med Chem Lett, 2013).

Some results are limits rather than exact numbers.

One assay is filed under the species Rattus norvegicus. Put plainly: Selectivity ratio of Ki for sigma 2 receptor in rat liver membranes to Ki for sigma 1 receptor in rat liver membranes. Conditions: Membrane. It is filed as cell membranes.
Assay [1] concerns the target Sigma non-opioid intracellular receptor 1 (Rattus norvegicus, UniProt Q9R0C9). Kind of assay: Displacement of [3H](+)-pentazocine from sigma 1 receptor in rat liver membranes. It is filed as cell membranes, Membrane. In a few lines:
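Rat liver membranes in a 96-well high-throughput format. Sigma-1 sites labeled with 5 nM [3H](+)-pentazocine. Nonspecific binding defined with 10 μM haloperidol. Ki values derived from displacement.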

Assay [2] can be described thus: Displacement of [3H]DTG from sigma 2 receptor in rat liver membranes. It is filed as cell membranes, Membrane. A digest of the protocol:
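Rat liver membranes in a 96-well high-throughput format. Sigma-2 sites labeled with 5 nM [3H]DTG, with 300 nM (+)-pentazocine present to mask sigma-1. Nonspecific binding defined with 10 μM haloperidol. Ki values derived from displacement.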

The species entered for the next assay is Cavia porcellus. Kind of assay: Selectivity ratio of Ki for sigma 2 receptor in guinea pig brain membranes to Ki for sigma 1 receptor in guinea pig brain membranes. It is filed as cell membranes.
Assay [3] in a line: Binding affinity to sigma 2 receptor in guinea pig brain membranes. The assay is classed as cell membranes, Cavia porcellus, Membrane.

Sequence of Sigma non-opioid intracellular receptor 1 (Q9R0C9 whole entry): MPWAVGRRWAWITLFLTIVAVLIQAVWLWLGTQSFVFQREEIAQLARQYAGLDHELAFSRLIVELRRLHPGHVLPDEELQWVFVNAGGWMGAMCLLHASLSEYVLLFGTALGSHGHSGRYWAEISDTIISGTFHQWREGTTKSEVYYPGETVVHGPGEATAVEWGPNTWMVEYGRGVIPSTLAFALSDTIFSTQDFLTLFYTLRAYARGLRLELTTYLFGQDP

For orientation: Ki means a dissociation constant, usually derived from enzyme kinetics or from competition with a known ligand. In the case of `CCC(=O)c1ccc2c(c1)sc(=O)n2CCCCCN1CCCCCC1`, the Ratio Ki in the assay filed under Rattus norvegicus came out at 0.7. The Ki was determined as 12.2 nM in assay [1] and 8.3 nM in assay [2].
Take `CCCc1ccc2c(c1)sc(=O)n2CCCCCN1CCCCCC1`: the Ratio Ki in the assay listed under Rattus norvegicus was 0.3. Also, the Ki came out at 4.6 nM in assay [1] and 1.6 nM in assay [2].
For `O=c1sc2ccccc2n1CCN1CCCCCCC1`, the Ratio Ki in the assay filed under Rattus norvegicus is 74. The Ki in assay [1] was found to be 9.7 nM; in assay [2], 716 nM.
The matching figures for `CCCC(=O)c1ccc2c(c1)sc(=O)n2CCCCN1CCCCCC1`: 4.5, 4.8 nM and 21.6 nM.
Turning to `O=c1sc2ccccc2n1CCCCCN1CCCCCC1`, in the assay listed under Rattus norvegicus, the Ratio Ki is 0.4. Further, the Ki in assay [1] came to 7 nM; in assay [2], 2.5 nM.
For the compound `CCC(=O)c1ccc2c(c1)sc(=O)n2CCN1CCCCCC1`, the Ratio Ki in the assay listed under Rattus norvegicus is 484. The Ki in assay [1] is 4.5 nM; in assay [2] it was 2180 nM.
Take `CCC(=O)c1ccc2c(c1)sc(=O)n2CCCCCCN1CCCCCC1`: the Ratio Ki in the assay listed under Rattus norvegicus stood at 0.1. Besides, the results for the Ki in assay [1] and in assay [2] were 10.4 nM and 1.1 nM, respectively.
On the same counts, the results for `CCCCc1ccc2c(c1)sc(=O)n2CCCN1CCCCCC1` are 7, 2.2 nM and 15.3 nM.
Regarding `O=c1sc2ccccc2n1CCCCN1CCCCCC1`, the Ratio Ki in the assay filed under Rattus norvegicus was 31. Also, the figures for the Ki in assay [1] and in assay [2] were 3.2 nM and 101 nM, respectively.
As to `CCCc1ccc2c(c1)sc(=O)n2CCCN1CCCCCC1`, the Ratio Ki in the assay filed under Rattus norvegicus was 13. Moreover, the values for the Ki in assay [1] and in assay [2] were 1.4 nM and 17.2 nM, respectively.
Turning to `CCCc1ccc2c(c1)sc(=O)n2CCCCN1CCCCCC1`, the Ratio Ki in the assay filed under Rattus norvegicus was 0.7. Further, the Ki is 6.1 nM in assay [1] and 4.3 nM in assay [2].
On the same counts, the results for `CCCCc1ccc2c(c1)sc(=O)n2CCCCCCN1CCCCCC1` are 0.3, 12 nM and 4.1 nM.
Consider `O=c1sc2ccccc2n1CCN1CCCC1`, for which the Ratio Ki in the assay listed under Rattus norvegicus is 14. In addition, the Ki amounted to 578 nM in assay [1] and 8260 nM in assay [2].
The matching figures for `CCC(=O)c1ccc2c(c1)sc(=O)n2CCCN1CCCCCC1`: 83, 3.7 nM and 305 nM.
As for `CCCc1ccc2c(c1)sc(=O)n2CCCCCCN1CCCCCC1`, the Ratio Ki in the assay listed under Rattus norvegicus turned out to be 0.4. Also, the Ki in assay [1] turned out to be 6.3 nM; in assay [2], 2.3 nM.
Take `CCCC(=O)c1ccc2c(c1)sc(=O)n2CCCCCCN1CCCCCC1`: the Ratio Ki in the assay filed under Rattus norvegicus was 0.2. The Ki in assay [1] amounted to 10.8 nM; in assay [2], 2.3 nM.
`O=c1sc2cc(CCCF)ccc2n1CCN1CCCCCC1`: in the assay listed under Rattus norvegicus, the Ratio Ki amounted to 486.
As for `CCCc1ccc2c(c1)sc(=O)n2CCN1CCCCCC1`, the Ratio Ki was 169 in the assay filed under Rattus norvegicus and above 1000 in the assay filed under Cavia porcellus. Besides, the Ki was 1.6 nM in assay [1], 270 nM in assay [2] and above 1000 nM in assay [3].
With `O=c1sc2ccccc2n1CCCN1CCCCCC1`, the Ratio Ki in the assay filed under Rattus norvegicus stood at 43. Moreover, the results for the Ki in assay [1] and in assay [2] were 4.1 nM and 177 nM, respectively.
`O=c1sc2ccccc2n1CCCCCCN1CCCCCC1`: in the assay filed under Rattus norvegicus, the Ratio Ki came to 0.3. The results for the Ki in assay [1] and in assay [2] were 7.5 nM and 2.4 nM, respectively.
`CCC(=O)c1ccc2c(c1)sc(=O)n2CCN1CCCC1`: the Ratio Ki in the assay listed under Rattus norvegicus worked out at 41. Further, the values for the Ki in assay [1] and in assay [2] were 116 nM and 4790 nM, respectively.
For the compound `CCCC(=O)c1ccc2c(c1)sc(=O)n2CCCN1CCCCCC1`, in the assay filed under Rattus norvegicus, the Ratio Ki was 39. Besides, the Ki came out at 2.6 nM in assay [1] and 104 nM in assay [2].
On to `CCCC(=O)c1ccc2c(c1)sc(=O)n2CCCCCN1CCCCCC1`, for which the Ratio Ki in the assay filed under Rattus norvegicus amounted to 0.4. Besides, the Ki in assay [1] worked out at 16.3 nM; in assay [2], 5.7 nM.
As for `CCCCc1ccc2c(c1)sc(=O)n2CCCCN1CCCCCC1`, the Ratio Ki in the assay listed under Rattus norvegicus was determined as 2.4. Besides, the Ki is 1.9 nM in assay [1] and 4.4 nM in assay [2].
The matching figures for `CCC(=O)c1ccc2c(c1)sc(=O)n2CCCCN1CCCCCC1`: 3, 10.3 nM and 30.3 nM.
